Measured values taken from ChEMBL document CHEMBL1629431, “Synthesis and antitumor activity of some 2, 3-disubstituted quinazolin-4(3H)-ones and 4, 6- disubstituted- 1, 2, 3, 4-tetrahydroquinazolin-2H-ones” (2010).

How the values were obtained:
Format in all cases: functional
CCRF-CEM = assay: Growth inhibition of human CCRF-CEM cells at 10 uM after 48 hrs by coulter counter method; conditions: read-out: GI
Procedure, shortened: (§1)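 Single high-dose NCI 60-cell-line panel screen across nine tumor subpanels. Test solutions (0.2 mL) were added in duplicate to wells holding 1.8 mL of culture at 6 × 10⁴ cells/mL. Controls got PBS and DMSO at identical dilutions. Incubation was 48 h at 37 °C in humidified 5% CO₂. Cells were diluted 10-fold in saline, Coulter-counted and dilution-corrected. Results were expressed as percent growth inhibition versus control.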

HL-60(TB) = assay: Growth inhibition of human HL-60(TB) cells at 10 uM after 48 hrs by coulter counter method; conditions: HL-60, 48 h, read-out: GI
Procedure, shortened: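 Part of the NCI 60-cell-line single-high-dose panel. Cells were seeded at 6 × 10⁴ cells/mL with test solution in duplicate wells, alongside PBS/DMSO controls at identical dilutions. Plates were held 48 h at 37 °C in a humidified 5% CO₂ incubator. Cells were then diluted 10-fold in saline and counted by Coulter counter, with counts corrected for dilution. Results are percent growth of treated cells, reported as GI %.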

K562 = assay: Growth inhibition of human K562 cells at 10 uM after 48 hrs by coulter counter method; conditions: K562, 48 h, read-out: GI; procedure, shortened: as §1
A549 = assay: Growth inhibition of human A549 cells at 10 uM after 48 hrs by coulter counter method; conditions: A549, 48 h, read-out: GI; procedure, shortened: as §1
HOP-92 = assay: Growth inhibition of human HOP92 cells at 10 uM after 48 hrs by coulter counter method; conditions: HOP-92, 48 h, read-out: GI; procedure, shortened: as §1
NCI-H226 = assay: Growth inhibition of human NCI-H226 cells at 10 uM after 48 hrs by coulter counter method; conditions: NCI-H226, 48 h, read-out: GI; procedure, shortened: as §1
NCI-H23 = assay: Growth inhibition of human NCI-H23 cells at 10 uM after 48 hrs by coulter counter method; conditions: NCI-H23, 48 h, read-out: GI; procedure, shortened: as §1
NCI-H522 = assay: Growth inhibition of human NCI-H522 cells at 10 uM after 48 hrs by coulter counter method; conditions: NCI-H522, 48 h, read-out: GI; procedure, shortened: as §1
COLO 205 = assay: Growth inhibition of human COLO205 cells at 10 uM after 48 hrs by coulter counter method; conditions: COLO 205, 48 h, read-out: GI; procedure, shortened: as §1
HCT-116 = assay: Growth inhibition of human HCT116 cells at 10 uM after 48 hrs by coulter counter method; conditions: HCT-116, 48 h, read-out: GI; procedure, shortened: as §1
HT-29 = assay: Growth inhibition of human HT-29 cells at 10 uM after 48 hrs by coulter counter method; conditions: HT-29, 48 h, read-out: GI; procedure, shortened: as §1
KM12 = assay: Growth inhibition of human KM12 cells at 10 uM after 48 hrs by coulter counter method; conditions: KM12, 48 h, read-out: GI; procedure, shortened: as §1
SF-268 = assay: Growth inhibition of human SF268 cells at 10 uM after 48 hrs by coulter counter method; conditions: SF-268, 48 h, read-out: GI; procedure, shortened: as §1
SF-539 = assay: Growth inhibition of human SF539 cells at 10 uM after 48 hrs by coulter counter method; conditions: SF-539, 48 h, read-out: GI; procedure, shortened: as §1
SNB-75 = assay: Growth inhibition of human SNB75 cells at 10 uM after 48 hrs by coulter counter method; conditions: SNB-75, 48 h, read-out: GI; procedure, shortened: as §1
U-251 = assay: Growth inhibition of human U251 cells at 10 uM after 48 hrs by coulter counter method; conditions: U-251, 48 h, read-out: GI; procedure, shortened: as §1
M14 = assay: Growth inhibition of human M14 cells at 10 uM after 48 hrs by coulter counter method; conditions: M14, 48 h, read-out: GI; procedure, shortened: as §1
SK-MEL-2 = assay: Growth inhibition of human SK-MEL-2 cells at 10 uM after 48 hrs by coulter counter method; conditions: SK-MEL-2, 48 h, read-out: GI; procedure, shortened: as §1
SK-MEL-28 = assay: Growth inhibition of human SK-MEL-28 cells at 10 uM after 48 hrs by coulter counter method; conditions: SK-MEL-28, 48 h, read-out: GI; procedure, shortened: as §1
UACC-62 = assay: Growth inhibition of human UACC62 cells at 10 uM after 48 hrs by coulter counter method; conditions: UACC-62, 48 h, read-out: GI; procedure, shortened: as §1
OVCAR-4 = assay: Growth inhibition of human OVCAR4 cells at 10 uM after 48 hrs by coulter counter method; conditions: OVCAR-4, 48 h, read-out: GI; procedure, shortened: as §1
OVCAR-8 = assay: Growth inhibition of human OVCAR8 cells at 10 uM after 48 hrs by coulter counter method; conditions: OVCAR-8, 48 h, read-out: GI; procedure, shortened: as §1
SK-OV-3 = assay: Growth inhibition of human SKOV3 cells at 10 uM after 48 hrs by coulter counter method; conditions: SK-OV-3, 48 h, read-out: GI; procedure, shortened: as §1
786-0 = assay: Growth inhibition of human 786-0 cells at 10 uM after 48 hrs by coulter counter method; conditions: 786-0, 48 h, read-out: GI; procedure, shortened: as §1
CAKI-1 = assay: Growth inhibition of human Caki1 cells at 10 uM after 48 hrs by coulter counter method; conditions: CAKI-1, 48 h, read-out: GI; procedure, shortened: as §1
SN12C = assay: Growth inhibition of human SN12C cells at 10 uM after 48 hrs by coulter counter method; conditions: read-out: GI; procedure, shortened: as §1
UO-31 = assay: Growth inhibition of human UO31 cells at 10 uM after 48 hrs by coulter counter method; conditions: UO-31, 48 h, read-out: GI; procedure, shortened: as §1
PC-3 = assay: Growth inhibition of human PC3 cells at 10 uM after 48 hrs by coulter counter method; conditions: PC-3, 48 h, read-out: GI; procedure, shortened: as §1
MCF7 = assay: Growth inhibition of human MCF7 cells at 10 uM after 48 hrs by coulter counter method; conditions: MCF7, 48 h, read-out: GI; procedure, shortened: as §1
MDA-MB-231 = assay: Growth inhibition of human MDA-MB-231 cells at 10 uM after 48 hrs by coulter counter method; conditions: MDA-MB-231, 48 h, read-out: GI; procedure, shortened: as §1
[1] = Growth inhibition of human Hs 578T cells at 10 uM after 48 hrs by coulter counter method; conditions: read-out: GI; procedure, shortened: as §1
BT-549 = assay: Growth inhibition of human BT549 cells at 10 uM after 48 hrs by coulter counter method; conditions: BT-549, 48 h, read-out: GI; procedure, shortened: as §1
T47D = assay: Growth inhibition of human T47D cells at 10 uM after 48 hrs by coulter counter method; conditions: read-out: GI; procedure, shortened: as §1
MDA-MB-468 = assay: Growth inhibition of human MDA-MB-468 cells at 10 uM after 48 hrs by coulter counter method; conditions: MDA-MB-468, 48 h, read-out: GI; procedure, shortened: as §1
MOLT-4 = assay: Growth inhibition of human MOLT4 cells at 10 uM after 48 hrs by coulter counter method; conditions: MOLT-4, 48 h, read-out: GI; procedure, shortened: as §1
IGROV-1 = assay: Growth inhibition of human IGROV1 cells at 10 uM after 48 hrs by coulter counter method; conditions: IGROV-1, 48 h, read-out: GI; procedure, shortened: as §1

Row | Compound | inhibition of growth at 10 µM (HL-60(TB)) [%] | inhibition of growth at 10 µM (K562) [%] | inhibition of growth at 10 µM (A549) [%] | inhibition of growth at 10 µM (NCI-H226) [%] | inhibition of growth at 10 µM (NCI-H23) [%] | inhibition of growth at 10 µM (NCI-H522) [%] | inhibition of growth at 10 µM (HCT-116) [%] | inhibition of growth at 10 µM (HT-29) [%] | inhibition of growth at 10 µM (KM12) [%] | inhibition of growth at 10 µM (SF-268) [%] | inhibition of growth at 10 µM (SF-539) [%] | inhibition of growth at 10 µM (SNB-75) [%] | inhibition of growth at 10 µM (U-251) [%] | inhibition of growth at 10 µM (M14) [%] | inhibition of growth at 10 µM (SK-MEL-2) [%] | inhibition of growth at 10 µM (SK-MEL-28) [%] | inhibition of growth at 10 µM (UACC-62) [%] | inhibition of growth at 10 µM (OVCAR-4) [%] | inhibition of growth at 10 µM (OVCAR-8) [%] | inhibition of growth at 10 µM (SK-OV-3) [%] | other results
1 | CCn1c(-n2ccnc2)nc2ccccc2c1=O | 30 | 37.9 | 30 | 30 | 30 | 30 | 30 | 30 | 30 | 30 | 30 | 30 | 30 | 30 | 30 | 30 | 30 | 30 | 30 | 30 | inhibition of growth at 10 µM (CCRF-CEM): 30%; inhibition of growth at 10 µM (HOP-92): 30%; inhibition of growth at 10 µM (COLO 205): 30%; inhibition of growth at 10 µM (786-0): 30%; inhibition of growth at 10 µM (CAKI-1): 46.3%; inhibition of growth at 10 µM (SN12C): 30%; inhibition of growth at 10 µM (UO-31): 30%; inhibition of growth at 10 µM (PC-3): 30%; inhibition of growth at 10 µM (MCF7): 30%; inhibition of growth at 10 µM (MDA-MB-231): 30%; inhibition of growth at 10 µM [1]: 30%; inhibition of growth at 10 µM (BT-549): 30%; inhibition of growth at 10 µM (T47D): 30%; inhibition of growth at 10 µM (MDA-MB-468): 30%
2 | O=c1c2ccccc2nc(-n2ccnc2)n1-c1ccccc1 | 30 | 30 | 30 | 30 | 30 | 30 | 30 | 30 | 30 | 30 | 30 | 30 | 30 | 30 | 30 | 30 | 30 | 30 | 30 | 30 | inhibition of growth at 10 µM (CCRF-CEM): 30%; inhibition of growth at 10 µM (MOLT-4): 30%; inhibition of growth at 10 µM (HOP-92): 76.6%; inhibition of growth at 10 µM (786-0): 30%; inhibition of growth at 10 µM (CAKI-1): 30%; inhibition of growth at 10 µM (SN12C): 30%; inhibition of growth at 10 µM (UO-31): 30%; inhibition of growth at 10 µM (PC-3): 30%; inhibition of growth at 10 µM (MCF7): 30%; inhibition of growth at 10 µM (MDA-MB-231): 30%; inhibition of growth at 10 µM [1]: 30%; inhibition of growth at 10 µM (BT-549): 30%; inhibition of growth at 10 µM (T47D): 30%; inhibition of growth at 10 µM (MDA-MB-468): 30%
3 | O=c1c2ccccc2nc(-n2ccnc2)n1-c1ccc(Cl)cc1 | 30 | 37.1 | 30 | 30 | 30 | 30 | 30 | 30 | 30 | 30 | 30 | 30 | 30 | 30 | 30 | 30 | 30 | 30 | 30 | 30 | inhibition of growth at 10 µM (MOLT-4): 47.7%; inhibition of growth at 10 µM (HOP-92): 30%; inhibition of growth at 10 µM (COLO 205): 30%; inhibition of growth at 10 µM (IGROV-1): 30%; inhibition of growth at 10 µM (786-0): 30%; inhibition of growth at 10 µM (CAKI-1): 30%; inhibition of growth at 10 µM (SN12C): 30%; inhibition of growth at 10 µM (UO-31): 30%; inhibition of growth at 10 µM (PC-3): 40.3%; inhibition of growth at 10 µM (MCF7): 30%; inhibition of growth at 10 µM (MDA-MB-231): 30%; inhibition of growth at 10 µM [1]: 30%; inhibition of growth at 10 µM (BT-549): 30%; inhibition of growth at 10 µM (T47D): 39%; inhibition of growth at 10 µM (MDA-MB-468): 30%
4 | COc1ccc(-n2c(-n3ccnc3)nc3ccccc3c2=O)cc1 | 30 | 30.8 | 30 | 30 | 30 | 30 | 30 | 30 | 30 | 30 | 30 | 30 | 30 | 30 | 30 | 30 | 30 | 30 | 30 | 30 | inhibition of growth at 10 µM (CCRF-CEM): 30%; inhibition of growth at 10 µM (COLO 205): 30%; inhibition of growth at 10 µM (IGROV-1): 30%; inhibition of growth at 10 µM (786-0): 30%; inhibition of growth at 10 µM (CAKI-1): 30%; inhibition of growth at 10 µM (SN12C): 30%; inhibition of growth at 10 µM (UO-31): 30%; inhibition of growth at 10 µM (PC-3): 30%; inhibition of growth at 10 µM (MCF7): 30%; inhibition of growth at 10 µM (MDA-MB-231): 30%; inhibition of growth at 10 µM [1]: 30%; inhibition of growth at 10 µM (BT-549): 30%; inhibition of growth at 10 µM (T47D): 30%; inhibition of growth at 10 µM (MDA-MB-468): 30%
